Series [1] is described as follows: Half life in human liver microsomes. The class given is ADME, Microsome. In general terms: Liver microsomes are vesicles of endoplasmic reticulum, rich in cytochrome P450 enzymes.
The target of series [2] is T1, Tankyrase 1/2 (Homo sapiens, UniProt Q9H2K2+O95271).
T1 sequence (Q9H2K2 whole entry): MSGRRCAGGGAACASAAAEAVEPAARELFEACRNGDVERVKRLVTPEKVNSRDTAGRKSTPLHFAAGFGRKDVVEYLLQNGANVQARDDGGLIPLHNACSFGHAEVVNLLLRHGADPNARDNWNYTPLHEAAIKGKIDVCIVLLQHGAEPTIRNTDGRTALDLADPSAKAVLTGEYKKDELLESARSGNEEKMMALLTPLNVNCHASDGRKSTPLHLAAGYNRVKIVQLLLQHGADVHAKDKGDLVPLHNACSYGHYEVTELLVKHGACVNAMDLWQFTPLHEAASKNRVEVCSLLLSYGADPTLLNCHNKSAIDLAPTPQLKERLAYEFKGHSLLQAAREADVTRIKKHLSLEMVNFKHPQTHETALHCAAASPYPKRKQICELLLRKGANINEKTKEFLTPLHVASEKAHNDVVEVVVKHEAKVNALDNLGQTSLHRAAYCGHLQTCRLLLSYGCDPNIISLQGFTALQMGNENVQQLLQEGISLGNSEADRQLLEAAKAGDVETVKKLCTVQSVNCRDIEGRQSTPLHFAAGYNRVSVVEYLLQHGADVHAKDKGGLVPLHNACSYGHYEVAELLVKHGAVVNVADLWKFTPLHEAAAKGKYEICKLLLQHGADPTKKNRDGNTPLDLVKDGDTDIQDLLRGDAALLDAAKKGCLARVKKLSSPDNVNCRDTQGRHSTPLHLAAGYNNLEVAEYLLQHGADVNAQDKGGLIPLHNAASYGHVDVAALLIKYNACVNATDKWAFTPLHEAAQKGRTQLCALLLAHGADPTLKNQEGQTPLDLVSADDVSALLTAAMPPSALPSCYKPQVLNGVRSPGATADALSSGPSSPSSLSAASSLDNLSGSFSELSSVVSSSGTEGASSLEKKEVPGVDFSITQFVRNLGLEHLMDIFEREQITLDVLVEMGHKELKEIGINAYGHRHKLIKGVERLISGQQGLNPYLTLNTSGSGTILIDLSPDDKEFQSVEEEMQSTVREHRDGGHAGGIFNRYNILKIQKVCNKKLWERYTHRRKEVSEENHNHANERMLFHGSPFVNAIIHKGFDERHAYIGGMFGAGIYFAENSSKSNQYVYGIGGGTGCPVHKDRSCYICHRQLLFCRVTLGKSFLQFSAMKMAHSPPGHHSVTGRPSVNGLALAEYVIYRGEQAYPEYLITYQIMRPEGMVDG
T1 sequence (O95271 whole entry): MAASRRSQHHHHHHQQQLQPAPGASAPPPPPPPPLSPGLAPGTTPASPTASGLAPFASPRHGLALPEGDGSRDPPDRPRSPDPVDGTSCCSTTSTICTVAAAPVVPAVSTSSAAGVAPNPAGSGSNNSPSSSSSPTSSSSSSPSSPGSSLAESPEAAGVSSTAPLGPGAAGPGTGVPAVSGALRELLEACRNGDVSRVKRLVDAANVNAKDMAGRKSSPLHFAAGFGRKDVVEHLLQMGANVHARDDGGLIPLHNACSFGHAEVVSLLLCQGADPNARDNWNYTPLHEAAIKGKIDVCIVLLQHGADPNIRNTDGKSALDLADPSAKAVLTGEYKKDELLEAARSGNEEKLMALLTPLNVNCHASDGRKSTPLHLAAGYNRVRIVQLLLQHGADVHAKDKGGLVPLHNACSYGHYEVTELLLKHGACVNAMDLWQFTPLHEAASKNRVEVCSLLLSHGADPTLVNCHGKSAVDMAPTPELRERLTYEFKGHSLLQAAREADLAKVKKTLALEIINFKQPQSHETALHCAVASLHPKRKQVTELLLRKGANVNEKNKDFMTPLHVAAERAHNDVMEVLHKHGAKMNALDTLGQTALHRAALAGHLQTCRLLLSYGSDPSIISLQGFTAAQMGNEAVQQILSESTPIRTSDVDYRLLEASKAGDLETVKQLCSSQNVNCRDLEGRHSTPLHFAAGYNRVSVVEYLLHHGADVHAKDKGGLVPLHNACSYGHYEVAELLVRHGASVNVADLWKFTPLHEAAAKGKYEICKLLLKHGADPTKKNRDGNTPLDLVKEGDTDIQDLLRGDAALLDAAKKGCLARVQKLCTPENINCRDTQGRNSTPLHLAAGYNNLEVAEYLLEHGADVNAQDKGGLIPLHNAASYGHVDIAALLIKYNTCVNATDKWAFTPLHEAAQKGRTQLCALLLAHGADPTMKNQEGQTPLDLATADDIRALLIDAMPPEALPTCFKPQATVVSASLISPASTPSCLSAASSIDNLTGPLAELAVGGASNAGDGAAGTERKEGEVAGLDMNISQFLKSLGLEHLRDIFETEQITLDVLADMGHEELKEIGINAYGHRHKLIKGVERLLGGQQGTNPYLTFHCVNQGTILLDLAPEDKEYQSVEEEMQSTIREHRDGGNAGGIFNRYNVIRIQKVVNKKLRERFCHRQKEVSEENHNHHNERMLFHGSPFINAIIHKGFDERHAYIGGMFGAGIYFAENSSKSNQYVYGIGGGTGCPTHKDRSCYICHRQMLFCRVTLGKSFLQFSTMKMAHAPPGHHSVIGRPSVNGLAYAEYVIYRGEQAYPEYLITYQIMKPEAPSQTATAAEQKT
Nature of the series: Inhibition of TNKS1/2 in HEK293 cells assessed as inhibition of Wnt/beta-catenin pathway after 24 hrs by luciferase reporter gene assay. The class given is cell-based.

Series [3] concerns the target T2, Poly [ADP-ribose] polymerase tankyrase-2 (Homo sapiens, UniProt Q9H2K2).
T2 sequence (Q9H2K2 whole entry): T1 sequence (Q9H2K2 whole entry)
Briefly: Inhibition of TNKS2 (unknown origin) by NAD+-dependent autopoly(ADP ribosyl)lation assay.

The target of series [4] is Tankyrase 1/2 (Homo sapiens) (UniProt Q9H2K2+O95271). Nature of the series: Inhibition of TNKS1/2 in HEK293 cells assessed as inhibition of Wnt/[…] pathway at 10 uM after 24 hrs by luciferase reporter gene assay. The class given is cell-based. In outline:
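ST-Luc/Ren HEK293 cells (stable SuperTOP-Flash, 7× TCF sites) were seeded at 40,000 per well on poly-L-lysine. After 24 h, cells got compound for 24 h in 50% Wnt3a-conditioned medium from L Wnt3a cells. Lysates were read for firefly and Renilla luciferase by dual-luciferase luminescence.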
A general note: A reporter such as luciferase makes a cellular process visible.

Calls of active or inactive are those of the source. The calls are words filed in the database; no cut-off is given here. Some results are limits rather than exact numbers.

Usually half-life stands for how long it takes for the measured level to halve. Low readings indicate fast loss, high ones slow loss. For `Cc1cc2nc(CSc3nnc(-c4ccncc4)n3-c3ccccc3Cl)cc(=O)n2cc1C`, in series [1], the half-life came out at 7 min.
For orientation: IC50 means the midpoint of a concentration-inhibition curve. As to `Cc1ccc(-c2noc(CSc3ncc(-c4ccncc4)n3-c3ccccc3C)n2)cc1`, the IC50 in series [2] is over 10 µM.
`Cc1ccc(-c2nnc(CCc3nnc(-c4ccncc4)n3-c3ccccc3Cl)o2)cc1`: the half-life in series [1] was 7 min.
Still for that read-out and setting: under `COc1cc(-c2nnc(/C=C/c3nnc(-c4ccc(S(C)(=O)=O)cn4)n3-c3ccccc3Cl)o2)ccn1` stands 37 min.
With `COc1ccc(-n2c(SCc3nc(-c4ccc(C)cc4)no3)nnc2-c2ccncc2)cc1`, the IC50 was 0.46 µM in series [3] and 1.01 µM in series [2]. Further, in series [1], the half-life amounted to 3 min.
With `NCCCOCCCOc1cccc(-c2noc(CSc3nnc(-c4ccncc4)n3-c3ccccc3Cl)n2)c1`, in series [2], the IC50 amounted to 3.92 µM.
In the case of `Oc1cc(-c2nnc(/C=C/c3nnc(-c4ccc(F)cc4)n3-c3ccccc3Cl)o2)ccn1`, the half-life in series [1] came out at 128 min.
Consider `N#Cc1ccc(-c2nnc(CSc3nnc(-c4ccncc4)n3-c3ccncc3Cl)o2)cc1`, for which the inhibition result in series [4] is “inactive”.
For the compound `COc1ccc(-n2c(OCc3nc(-c4ccc(C)cc4)no3)nnc2-c2ccncc2)cc1`, the IC50 in series [3] and in series [2] was over 10 µM in each case.
`N#Cc1ccc(-c2nnc(CSc3nnc(-c4ccncc4)n3-c3ccccc3Cl)o2)cc1` returned a half-life in series [1] of 2.4 min.
In turn, `CS(=O)(=O)c1ccc(-c2nnc(SCc3nnc(-c4ccc(Cl)cc4)o3)n2-c2ccccc2Cl)nc1` showed a half-life in series [1] of 4 min.
Consider `Cc1nnc(SCc2nnc(-c3ccc(Cl)cc3)o2)n1-c1ccccc1Cl`, for which, in series [2], the IC50 worked out at 4.5 µM.
With `COc1ccc(-n2c(NCc3nc(-c4ccc(C)cc4)no3)nnc2-c2ccncc2)cc1`, the IC50 in series [3] and in series [2] was over 10 µM throughout. In addition, the half-life in series [1] stood at 6.5 min.
